Source: ChEMBL document CHEMBL1157554, “Biomimetic synthesis and anti-HIV activity of dimeric phloroglucinols” (Bioorg Med Chem, 2010)

How the values were obtained:
[1] = molecular target: Human immunodeficiency virus type 1 reverse transcriptase (Human immunodeficiency virus 1, UniProt Q72547); experiment: Inhibition of HIV1 reverse transcriptase by EIA
[2] = tested on: Human immunodeficiency virus 1; experiment: Antiviral activity against HIV1 NL4-3 infected in GFP expressing human CEM cells assessed as inhibition of viral p24 antigen production at non-toxic concentration after 7 days postinfection by ELISA; format: functional, CCRF-CEM
In short: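 CEM-GFP reporter T cells infected with HIV-1 NL4.3 at MOI 0.05 and cultured with samples at the highest non-toxic concentration. Virus production was measured in culture supernatant on day 7 post-infection by p24 antigen capture ELISA.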

[3] = tested on: Human immunodeficiency virus 1; experiment: Antiviral activity against HIV1 NL4-3 infected in GFP expressing human CEM cells assessed as inhibition of viral infection measured after 9 days postinfection by microfluorometry; format: functional, organism-based; settings: Human immunodeficiency virus 1, NL4-3, CCRF-CEM, 216 h
In short: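 CEM-GFP human CD4+ T cells, which carry an integrated LTR-driven GFP reporter, infected with HIV-1 NL4.3 at MOI 0.05. Cells were incubated with samples for up to 9 days post-infection. Infection was followed by GFP fluorescence microscopy, and screening inhibition was quantified by GFP microfluorometry. IC50 is the concentration giving 50% inhibition of infected cells (n = 3).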

[4] = Cytotoxicity against GFP expressing human CEM cells after 48 to 72 hrs by MTT assay; format: cell-based, CCRF-CEM
In short: (§1)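 MTT assay on uninfected CEM-GFP cells seeded at 2 × 10⁴ cells/well. Samples were added at various concentrations, with untreated or vehicle-treated controls, and incubated 48–72 h. Formazan was solubilized and absorbance read at 540 nm. Non-toxic concentrations were carried into antiviral screening. CC50 was from triplicate determinations.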

[5] = molecular target: Human immunodeficiency virus type 1 reverse transcriptase (Human immunodeficiency virus 1) (UniProt Q72547); experiment: Inhibition of HIV1 reverse transcriptase at 20 ug/mL by EIA
[6] = Cytotoxicity against GFP expressing human CEM cells assessed as maximal non-toxic concentration after 48 to 72 hrs by MTT assay; format: cell-based, CCRF-CEM; in short: as §1
[7] = tested on: Human immunodeficiency virus; experiment: Inhibition of HIV reverse transcriptase at 25 ug/mL

EC50 [1] [nM] | IC50 [3] [µM] | inhibition [5] [%] | inhibition [7] [%] | Compound | inhibition (INH) [2] [%] | CC50 [4] [µM] | MNTC [6] [µM]
1040 | 2.71 | 87.8 | – | CC(C)CC(=O)c1c(O)c(C(=O)CC(C)C)c(O)c(C(c2ccc(OCc3ccccc3)cc2)c2c(O)c(C(=O)CC(C)C)c(O)c(C(=O)CC(C)C)c2O)c1O | 70 | 24 | 5.75
– | 3.37 | 0 | – | CC(C)CC(=O)c1c(O)c(C(=O)CC(C)C)c(O)c(C(c2ccccn2)c2c(O)c(C(=O)CC(C)C)c(O)c(C(=O)CC(C)C)c2O)c1O | 64.7 | 38.1 | 7.39
– | – | – | – | CC(C)CC(=O)c1c(O)c(C(=O)CC(C)C)c(O)c(C(c2ccc3c(c2)OCO3)c2c(O)c(C(=O)CC(C)C)c(O)c(C(=O)CC(C)C)c2O)c1O | 13.9 | – | 2.77
– | – | – | – | CC(C)CC(=O)c1c(O)c(C=O)c(O)c(C(c2ccccn2)c2c(O)c(C=O)c(O)c(C(=O)CC(C)C)c2O)c1O | 26.9 | – | 15.9
– | – | – | – | CC(=O)c1c(O)c(C(C)=O)c(O)c(C(c2ccc(O)cc2)c2c(O)c(C(C)=O)c(O)c(C(C)=O)c2O)c1O | 56 | – | 14.3
– | – | – | – | CC(C)CC(=O)c1c(O)c(C(=O)CC(C)C)c(O)c(C(CCc2ccccc2)c2c(O)c(C(=O)CC(C)C)c(O)c(C(=O)CC(C)C)c2O)c1O | 15 | – | 0.71
– | – | – | – | CC(C)CC(=O)c1c(O)c(C(=O)CC(C)C)c(O)c(C(c2ccco2)c2c(O)c(C(=O)CC(C)C)c(O)c(C(=O)CC(C)C)c2O)c1O | 56.8 | – | 3.75
470 | 18.6 | 80.5 | – | CC(=O)c1c(O)c(C(C)=O)c(O)c(C(c2c(O)c(C(C)=O)c(O)c(C(C)=O)c2O)c2ccnc3ccccc23)c1O | 71.1 | 93.4 | 35.8
– | – | – | – | Cc1cn([C@H]2C[C@H](N=[N+]=[N-])[C@@H](CO)O2)c(=O)[nH]c1=O [ZIDOVUDINE] | 89.75 | 24.1 | 5
– | 6.06 | 13.4 | – | CC(=O)c1c(O)c(C(C)=O)c(O)c(C(c2ccc(N(C)C)cc2)c2c(O)c(C(C)=O)c(O)c(C(C)=O)c2O)c1O | 60.6 | 22.1 | 9.07
– | – | – | – | CCC(c1c(O)c(C(C)=O)c(O)c(C(C)=O)c1O)c1c(O)c(C(C)=O)c(O)c(C(C)=O)c1O | 17.5 | – | 2.17
– | – | – | – | CC(C)CC(=O)c1c(O)c(C(=O)CC(C)C)c(O)c(C(c2ccc(O)cc2)c2c(O)c(C(=O)CC(C)C)c(O)c(C(=O)CC(C)C)c2O)c1O | 15.6 | – | 1.45
– | 0.28 | 4.61 | – | CC(C)CC(=O)c1c(O)c(C(=O)CC(C)C)c(O)c(C(c2ccccc2)c2c(O)c(C(=O)CC(C)C)c(O)c(C(=O)CC(C)C)c2O)c1O | 66.5 | 3.15 | 0.74
– | – | – | – | CC(=O)c1c(O)c(Cc2c(O)c(C(C)=O)c(O)c(C(C)=O)c2O)c(O)c(C(C)=O)c1O | 0 | – | 0.23
– | – | – | – | CC(C)CC(=O)c1c(O)c(Cc2c(O)c(C(=O)CC(C)C)c(O)c(C(=O)CC(C)C)c2O)c(O)c(C(=O)CC(C)C)c1O | 0 | – | 0.17
– | – | – | – | CC(C)CC(=O)c1c(O)c(C=O)c(O)c(C(c2ccc(OCc3ccccc3)cc2)c2c(O)c(C=O)c(O)c(C(=O)CC(C)C)c2O)c1O | 0 | – | 7.46
– | – | – | – | CC(C)CC(=O)c1c(O)c(C=O)c(O)c(Cc2c(O)c(C=O)c(O)c(C(=O)CC(C)C)c2O)c1O | 0 | – | 4.1
– | 6.75 | 16.2 | – | CC(=O)c1c(O)c(C(C)=O)c(O)c(C(c2ccco2)c2c(O)c(C(C)=O)c(O)c(C(C)=O)c2O)c1O | 73 | 61.2 | 15.1
– | – | – | 90 | COc1c(C)c(O)c(C(C)=O)c(O)c1Cc1c(O)c(CC=C(C)C)c(O)c(C(C)=O)c1O | – | – | –
– | 4.09 | 0 | – | CC(=O)c1c(O)c(C(C)=O)c(O)c(C(c2c(O)c(C(C)=O)c(O)c(C(C)=O)c2O)C2CCCCC2)c1O | 78.5 | 58.9 | 9.73
– | – | – | – | CC(=O)c1c(O)c(C(C)=O)c(O)c(C(CCc2ccccc2)c2c(O)c(C(C)=O)c(O)c(C(C)=O)c2O)c1O | 16 | – | 1.87
– | – | – | – | CC(C)C(=O)c1c(O)c(Cc2c(O)c(C(=O)C(C)C)c(O)c(C(=O)C(C)C)c2O)c(O)c(C(=O)C(C)C)c1O | 0 | – | 0.09
– | – | – | – | CC(C)CC(=O)c1c(O)c(C(=O)CC(C)C)c(O)c(C(c2c(O)c(C(=O)CC(C)C)c(O)c(C(=O)CC(C)C)c2O)c2ccnc3ccccc23)c1O | 30.1 | – | 3.44
